Measurements: ChEMBL document CHEMBL1146004, “Effect of substitution on novel tricyclic HIV-1 integrase inhibitors” (Bioorg Med Chem Lett, 2006)
In brackets after ≈: the same amount, converted by molar mass.

What was measured:
MT4 = experiment: Cytotoxicity against human MT4 cells; type: functional
[1] = biological target: Human immunodeficiency virus type 1 integrase (Human immunodeficiency virus 1, UniProt Q7ZJM1); experiment: Inhibition of HIV1 integrase strand transfer activity
[2] = system: Human immunodeficiency virus 1; experiment: Antiviral activity against HIV1 3B in MT4 cell line; type: functional, organism-based; settings: Human immunodeficiency virus 1, 3B
How it was run: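 MT-4 cells infected with HIV-1 IIIB at moi 0.01 for 3 h, then ~1.5 × 10⁴ cells/well added to 5-fold serial drug dilutions (9 concentrations, triplicate) in culture medium; 37 °C for 5 days. Viability read by CellTiter-Glo chemiluminescence after 10 min lysis at room temperature; EC50 derived.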

physchem [3] = settings: buffer, pH 7.3
physchem [4] = settings: buffer, pH 2.2

Chain of Human immunodeficiency virus type 1 integrase (Q7ZJM1 whole entry): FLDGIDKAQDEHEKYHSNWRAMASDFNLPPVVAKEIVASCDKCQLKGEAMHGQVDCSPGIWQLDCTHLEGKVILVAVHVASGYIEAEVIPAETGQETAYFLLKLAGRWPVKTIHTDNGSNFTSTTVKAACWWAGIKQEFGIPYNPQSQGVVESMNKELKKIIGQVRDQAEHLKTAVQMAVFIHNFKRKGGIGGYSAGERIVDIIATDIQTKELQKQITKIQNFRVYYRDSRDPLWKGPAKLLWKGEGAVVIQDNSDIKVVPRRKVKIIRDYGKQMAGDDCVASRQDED

| IC50 [1] [nM] | EC50 [2] [nM] | solubility (physchem [3]) [µM] | solubility (physchem [4]) [µM] | SMILES | CC50 (MT4) [nM] |
| --- | --- | --- | --- | --- | --- |
| 60 | – | – | – | COc1c2c(c(O)c3ncccc13)C(=O)N(Cc1ccc(F)cc1)C2 | 5100 |
| 88 | 77 | 3 (≈ 1.06 µg/mL) | 193 (≈ 68 µg/mL) | COc1c2c(c(O)c3ncccc13)C(=O)N(Cc1ccc(F)cc1)C2C (configuration not stated) | 1600 |
| 310 | 430 | – | – | COC(=O)CCSC1c2c(c(O)c3ncccc3c2OC)C(=O)N1Cc1ccc(F)cc1 (configuration not stated) | 2800 |
| 357 | 443 | 2.1 (≈ 0.961 µg/mL) | 11 (≈ 5.03 µg/mL) | CN(C)S(=O)(=O)Oc1c2c(c(O)c3ncccc13)C(=O)N(Cc1ccc(F)cc1)C21CC1 | 14200 |
| 815 | 8 | 2 (≈ 0.891 µg/mL) | 11 (≈ 4.9 µg/mL) | CC1c2c(c(O)c3ncccc3c2OS(=O)(=O)N(C)C)C(=O)N1Cc1ccc(F)cc1 (configuration not stated) | 755 |
| 295 | 3400 | – | – | COc1c2c(c(O)c3ncccc13)C(=O)N(Cc1ccc(F)cc1)C2SCCC(=O)O (configuration not stated) | 24000 |
| 64 | 415 | – | – | COc1c2c(c(O)c3ncccc13)C(=O)N(Cc1ccc(F)cc1)C2OC (configuration not stated) | 11400 |
| 80 | 7500 | < 1.4 | < 1.4 | O=C1c2c(c(O)c3ncccc3c2O)C(=O)N1Cc1ccc(F)cc1 | 19000 |
| 210 | 1110 | – | – | COc1c2c(c(O)c3ncccc13)C(=O)N(Cc1ccc(F)cc1)C2(C)C | 427 |
| 255 | – | < 2.3 | 7 (≈ 3.02 µg/mL) | CN(C)S(=O)(=O)Oc1c2c(c(O)c3ncccc13)C(=O)N(Cc1ccc(F)cc1)C2 | 1400 |

| SMILES | IC50 [1] [nM] | EC50 [2] [nM] | solubility (physchem [3]) [µM] | solubility (physchem [4]) [µM] | CC50 (MT4) [nM] |
| --- | --- | --- | --- | --- | --- |
| C=C1c2c(c(O)c3ncccc3c2OC)C(=O)N1Cc1ccc(F)cc1 | 150 | 375 | – | – | 6100 |
| C=C1c2c(c(O)c3ncccc3c2OS(=O)(=O)N(C)C)C(=O)N1Cc1ccc(F)cc1 | 420 | 52 | < 1 | < 1 | 1650 |
| COc1c2c(c(O)c3ncccc13)C(=O)N(Cc1ccc(F)cc1)C2SCCC(=O)N1CCNCC1 (configuration not stated) | 59 | 685 | – | – | 5250 |
| COc1c2c(c(O)c3ncccc13)C(=O)N(Cc1ccc(F)cc1)C21CC1 | 7 | 124 | 26 (≈ 9.47 µg/mL) | 49 (≈ 17.9 µg/mL) | 3300 |
| COc1c2c(c(O)c3ncccc13)C(=O)N(Cc1ccc(F)cc1)C2O (configuration not stated) | 36 | 256 | – | – | 9740 |
